Results: ChEMBL document CHEMBL1156577, “Moromycins A and B, isolation and structure elucidation of C-glycosylangucycline-type antibiotics from Streptomyces sp. KY002” (2008)
Values after ≈ are worked out from the molar mass of the structure shown.

Key:
L1210 = experiment: Cytotoxicity against cultured mouse L1210 cells
NCI-H460 = experiment: Cytotoxicity against human H460 cells after 48 hrs by SRB assay; assay type: functional; conditions: NCI-H460, 48 h; for CC50: read-out: LC50 (the source's name)
Method in brief: (§1)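 In vitro: human lung H-460 and human breast MCF-7 cell lines exposed to drugs for 48 h. Growth read by sulforhodamine B (SRB) staining.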

MCF7 = experiment: Cytotoxicity against human MCF7 cells after 48 hrs by SRB assay; assay type: functional; conditions: MCF7, 48 h; for CC50: read-out: LC50 (the source's name)
Method in brief: as §1

Row | Compound | ID50 (L1210) [µg/mL] | GI50 (NCI-H460) [µM] | TGI (NCI-H460) [µM] | CC50 (NCI-H460) [µM] | GI50 (MCF7) [µM] | TGI (MCF7) [µM] | CC50 (MCF7) [µM]
1 | CC[C@@]1(O)C[C@H](O[C@H]2C[C@H](N(C)C)[C@H](O[C@H]3C[C@@H]4O[C@H]5CC(=O)[C@@H](C)O[C@H]5O[C@@H]4[C@H](C)O3)[C@H](C)O2)c2c(cc3c(c2O)C(=O)c2c(O)cccc2C3=O)[C@H]1C(=O)OC [ACLACINOMYCIN B] | 0.24 (≈ 0.296 µM) | – | – | – | – | – | –
2 | CC[C@@]1(O)C[C@H](O[C@H]2C[C@H](N(C)C)[C@H](O[C@H]3C[C@H](O)[C@H](O[C@H]4CCC(=O)[C@H](C)O4)[C@H](C)O3)[C@H](C)O2)c2c(cc3c(c2O)C(=O)c2c(O)cccc2C3=O)[C@H]1C(=O)OC [ACLARUBICIN] | 0.12 (≈ 0.148 µM) | – | – | – | – | – | –
3 | C[C@@H]1O[C@@H](O[C@H]2CC[C@H](O[C@@]3(C)CC(=O)c4c(ccc5c4C(=O)c4ccc([C@H]6C[C@H]7O[C@H]8CC(=O)[C@H](C)O[C@H]8O[C@@H]7[C@@H](C)O6)c(O)c4C5=O)C3)O[C@H]2C)C=CC1=O [MOROMYCIN A] | – | 18.7 | 51.2 | 69.1 | 25.1 | 38.9 | 55
4 | C[C@@H]1O[C@H]2O[C@@H]3[C@@H](C)O[C@@H](c4ccc5c(c4O)C(=O)c4ccc6c(c4C5=O)C(=O)C[C@](C)(O)C6)C[C@H]3O[C@H]2CC1=O [MOROMYCIN B] | – | 4.1 | 14.1 | 52.3 | 5.6 | 9.2 | 16.3
5 | C[C@@H]1O[C@@H](O[C@H]2CC[C@H](O[C@@]3(C)CC(=O)[C@]4(O)C5=C(C=C[C@]4(O)C3)C(=O)c3c(ccc([C@H]4C[C@H]6O[C@H]7CC(=O)[C@H](C)O[C@H]7O[C@@H]6[C@@H](C)O4)c3O)C5=O)O[C@H]2C)C=CC1=O [SAQUAYAMYCIN B] | – | 12.2 | 26.5 | 34.3 | 15.2 | 21.3 | 28.1
